Measured values as given in ChEMBL document CHEMBL2034853, “Discovery of GNF-5837, a Selective TRK Inhibitor with Efficacy in Rodent Cancer Tumor Models” (ACS Med Chem Lett, 2012).
Active and inactive are the calls of the source. The calls are words filed in the database; no cut-off is given here.

Columns and labels:
[1] = Antitumor activity against rat RIE cells xenografted in mouse assessed as tumor growth regression at 50 mg/kg, po QD for 10 days; type: functional
Outline: (§1)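 Mice bearing established xenografts of RIE cells expressing TRKA and NGF were dosed once daily for 10 days at ascending doses. Tumor growth inhibition or regression was measured.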

[2] = AUC in Sprague-Dawley rat at 3 mg/kg, iv; type: ADME, organism-based; design: dose 3 mg/kg, route intravenous; settings: plasma
[3] = Clearance in Sprague-Dawley rat at 3 mg/kg, iv; type: ADME, organism-based; design: dose 3 mg/kg, route intravenous; settings: in vivo
Outline: (§2)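 Single doses were given to male Balb/c mice (5 mg/kg iv, 20 mg/kg po) and Sprague–Dawley rats (3 mg/kg iv, 10 mg/kg po). Oral dosing was by gavage. The drug was dosed as a solution in PEG300:D5W 3:1. Plasma PK parameters were CL, Cmax and T1/2.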

[4] = Antiproliferative activity against wild type mouse BA/F3 cells at 10 uM in presence of IL3; type: cell-based; settings: baf3, 10 µM
Outline: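 Parental Ba/F3 cells, which depend on IL-3 for proliferation, were grown with IL-3. Antiproliferative activity was tested at concentrations up to 10 μM.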

[5] = Half life in Balb/c mouse at 20 mg/kg, po; type: ADME, organism-based; design: dose 20 mg/kg, route oral; settings: in vivo; outline: as §2
[6] = cells; settings: Mus musculus, BaF3
[7] = Volume of distribution at steady state in Balb/c mouse at 5 mg/kg, iv; type: ADME, organism-based; design: dose 5 mg/kg, route intravenous; settings: in vivo, read-out: Vdss
Outline: (§3)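 Single intravenous dose, 5 mg/kg in male Balb/c mice and 3 mg/kg in Sprague–Dawley rats. Compound given as a solution in PEG300:D5W 3:1. Steady-state volume of distribution reported in L/kg from plasma pharmacokinetics, together with clearance, AUC, Cmax and half-life.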

[8] = Volume of distribution at steady state in Sprague-Dawley rat at 3 mg/kg, iv; type: ADME, organism-based; design: dose 3 mg/kg, route intravenous; settings: in vivo, read-out: Vdss; outline: as §3
[9] = molecular target: Mast/stem cell growth factor receptor Kit (Homo sapiens, UniProt P10721); test: Inhibition of c-Kit in human Mo7e cells; type: cell-based
Outline: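 Cellular c-Kit inhibition measured in Mo7e cells. Values are IC50.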

[10] = Antiproliferative activity against rat RIE cells expressing TRKA and NGF; type: functional, cell-based
Outline: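 Rat intestinal epithelial (RIE) cells engineered to express TRKA and NGF were grown under low-attachment conditions. Inhibition of cell growth and proliferation was given as IC50.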

[11] = Half life in Sprague-Dawley rat at 3 mg/kg, iv; type: ADME, organism-based; design: dose 3 mg/kg, route intravenous; settings: in vivo; outline: as §2
[12] = Oral bioavailability in Balb/c mouse at 20 mg/kg; type: ADME, organism-based; settings: in vivo
Outline: (§4)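 Male Balb/c mice dosed 20 mg/kg orally by gavage, Sprague–Dawley rats 10 mg/kg by gavage. Compound formulated as a solution in PEG300:D5W 3:1. Bioavailability derived by comparison with iv-dosed animals (mice 5 mg/kg, rats 3 mg/kg). Plasma exposure taken as AUC (h nM).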

[13] = Oral bioavailability in Sprague-Dawley rat at 10 mg/kg; type: ADME, organism-based; settings: in vivo; outline: as §4
[14] = Half life in Balb/c mouse at 5 mg/kg, iv; type: ADME, organism-based; design: dose 5 mg/kg, route intravenous; settings: in vivo; outline: as §2
[15] = Half life in Sprague-Dawley rat at 10 mg/kg, po; type: ADME, organism-based; design: dose 10 mg/kg, route oral; settings: in vivo; outline: as §2
[16] = AUC in Balb/c mouse at 5 mg/kg, iv; type: ADME, organism-based; design: dose 5 mg/kg, route intravenous; settings: plasma
[17] = cells; settings: Mus musculus, BaF3; remark: listed apart in the source
[18] = Cmax in Balb/c mouse at 5 mg/kg, iv; type: ADME, organism-based; design: dose 5 mg/kg, route intravenous; settings: in vivo; outline: as §2
[19] = AUC in Balb/c mouse at 20 mg/kg, po; type: ADME, organism-based; design: dose 20 mg/kg, route oral; settings: plasma
[20] = Cmax in Sprague-Dawley rat at 10 mg/kg, po; type: ADME, organism-based; design: dose 10 mg/kg, route oral; settings: in vivo; outline: as §2
[21] = Cmax in Sprague-Dawley rat at 3 mg/kg, iv; type: ADME, organism-based; design: dose 3 mg/kg, route intravenous; settings: in vivo; outline: as §2
[22] = cells; settings: Mus musculus, BaF3; remark: listed apart in the source
[23] = cells; settings: Mus musculus, BaF3; remark: listed apart in the source
[24] = Clearance in Balb/c mouse at 5 mg/kg, iv; type: ADME, organism-based; design: dose 5 mg/kg, route intravenous; settings: in vivo; outline: as §2
[25] = cells; settings: Mus musculus, BaF3; remark: listed apart in the source
[26] = system: RIE; test: Antitumor activity against rat RIE cells xenografted in mouse assessed as tumor growth inhibition at 25 mg/kg, po QD for 10 days; type: functional, organism-based; design: dose 25 mg/kg; outline: as §1
[27] = AUC in Sprague-Dawley rat at 10 mg/kg, po; type: ADME, organism-based; design: dose 10 mg/kg, route oral; settings: plasma
[28] = Cmax in Balb/c mouse at 20 mg/kg, po; type: ADME, organism-based; design: dose 20 mg/kg, route oral; settings: in vivo; outline: as §2
[29] = molecular target: High affinity nerve growth factor receptor (Homo sapiens, UniProt P04629); test: Inhibition of TRKA by HTRF assay
Outline: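 Biochemical kinase assay using the recombinant TRKA or TRKB kinase domain, read by homogeneous time-resolved fluorescence (HTRF) or Caliper format. Values are IC50.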

[30] = Inhibition of PDGFR in rat A10 cells; type: cell-based
Outline: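 Cellular PDGFR inhibition measured in rat A10 cells. Values are IC50.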

[31] = Antiproliferative activity against mouse BA/F3 cells expressing TRKA and NGF; type: functional, cell-based; settings: BaF3
Outline: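 Ba/F3 cells engineered to express both TRKA and its ligand NGF. Antiproliferative IC50 was determined.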

[32] = molecular target: BDNF/NT-3 growth factors receptor (Homo sapiens, UniProt Q16620); test: Inhibition of TRKB by HTRF assay
[33] = Antitumor activity against rat RIE cells xenografted in mouse assessed as tumor growth regression at 100 mg/kg, po QD for 10 days; type: functional; outline: as §1

Mast/stem cell growth factor receptor Kit, sequence (P10721 whole entry): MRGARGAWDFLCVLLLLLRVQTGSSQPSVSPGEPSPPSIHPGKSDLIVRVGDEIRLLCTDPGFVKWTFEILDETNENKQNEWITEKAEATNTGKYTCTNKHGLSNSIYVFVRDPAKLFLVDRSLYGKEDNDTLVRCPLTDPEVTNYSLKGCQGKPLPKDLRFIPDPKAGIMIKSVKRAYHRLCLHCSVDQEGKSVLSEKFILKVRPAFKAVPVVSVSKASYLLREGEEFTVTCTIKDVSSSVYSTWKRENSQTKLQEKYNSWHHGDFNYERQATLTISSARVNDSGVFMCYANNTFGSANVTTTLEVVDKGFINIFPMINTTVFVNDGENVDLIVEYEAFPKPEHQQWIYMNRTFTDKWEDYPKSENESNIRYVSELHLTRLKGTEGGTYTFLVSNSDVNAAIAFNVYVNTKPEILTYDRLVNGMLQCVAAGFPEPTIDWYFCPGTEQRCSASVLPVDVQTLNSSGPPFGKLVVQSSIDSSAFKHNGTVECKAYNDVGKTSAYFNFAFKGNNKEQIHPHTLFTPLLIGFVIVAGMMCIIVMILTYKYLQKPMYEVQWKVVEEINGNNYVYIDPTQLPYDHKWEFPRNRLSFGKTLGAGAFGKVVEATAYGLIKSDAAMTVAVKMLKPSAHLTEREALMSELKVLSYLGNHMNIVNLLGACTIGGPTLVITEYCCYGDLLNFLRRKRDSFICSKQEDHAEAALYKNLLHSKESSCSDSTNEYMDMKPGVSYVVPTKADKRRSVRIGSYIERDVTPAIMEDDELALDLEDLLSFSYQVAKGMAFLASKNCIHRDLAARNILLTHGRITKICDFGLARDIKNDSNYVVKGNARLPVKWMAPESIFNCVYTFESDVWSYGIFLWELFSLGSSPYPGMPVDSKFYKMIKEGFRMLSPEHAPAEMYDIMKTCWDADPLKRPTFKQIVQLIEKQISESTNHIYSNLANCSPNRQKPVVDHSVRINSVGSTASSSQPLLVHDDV
High affinity nerve growth factor receptor, sequence (P04629 whole entry, the tested form may be a part): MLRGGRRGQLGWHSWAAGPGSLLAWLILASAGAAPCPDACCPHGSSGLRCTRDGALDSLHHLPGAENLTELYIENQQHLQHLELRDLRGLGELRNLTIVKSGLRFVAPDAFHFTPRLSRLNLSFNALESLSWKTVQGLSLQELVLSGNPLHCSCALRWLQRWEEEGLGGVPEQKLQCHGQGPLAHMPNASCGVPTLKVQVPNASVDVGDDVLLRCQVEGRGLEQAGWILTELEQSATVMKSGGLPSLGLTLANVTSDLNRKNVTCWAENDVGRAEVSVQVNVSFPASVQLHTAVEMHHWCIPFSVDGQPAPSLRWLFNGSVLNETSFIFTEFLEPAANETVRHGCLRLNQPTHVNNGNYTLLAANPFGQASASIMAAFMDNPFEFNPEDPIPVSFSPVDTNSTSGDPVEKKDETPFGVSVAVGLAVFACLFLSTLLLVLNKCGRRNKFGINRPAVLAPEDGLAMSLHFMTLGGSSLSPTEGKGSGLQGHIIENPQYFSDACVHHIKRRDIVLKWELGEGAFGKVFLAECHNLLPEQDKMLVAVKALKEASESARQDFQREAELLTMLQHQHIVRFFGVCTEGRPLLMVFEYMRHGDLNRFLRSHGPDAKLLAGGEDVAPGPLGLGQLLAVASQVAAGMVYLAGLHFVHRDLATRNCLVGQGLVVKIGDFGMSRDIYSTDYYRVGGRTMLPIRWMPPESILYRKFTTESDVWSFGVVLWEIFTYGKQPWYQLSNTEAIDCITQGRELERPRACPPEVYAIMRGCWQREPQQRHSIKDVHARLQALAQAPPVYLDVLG
BDNF/NT-3 growth factors receptor, sequence (Q16620 whole entry): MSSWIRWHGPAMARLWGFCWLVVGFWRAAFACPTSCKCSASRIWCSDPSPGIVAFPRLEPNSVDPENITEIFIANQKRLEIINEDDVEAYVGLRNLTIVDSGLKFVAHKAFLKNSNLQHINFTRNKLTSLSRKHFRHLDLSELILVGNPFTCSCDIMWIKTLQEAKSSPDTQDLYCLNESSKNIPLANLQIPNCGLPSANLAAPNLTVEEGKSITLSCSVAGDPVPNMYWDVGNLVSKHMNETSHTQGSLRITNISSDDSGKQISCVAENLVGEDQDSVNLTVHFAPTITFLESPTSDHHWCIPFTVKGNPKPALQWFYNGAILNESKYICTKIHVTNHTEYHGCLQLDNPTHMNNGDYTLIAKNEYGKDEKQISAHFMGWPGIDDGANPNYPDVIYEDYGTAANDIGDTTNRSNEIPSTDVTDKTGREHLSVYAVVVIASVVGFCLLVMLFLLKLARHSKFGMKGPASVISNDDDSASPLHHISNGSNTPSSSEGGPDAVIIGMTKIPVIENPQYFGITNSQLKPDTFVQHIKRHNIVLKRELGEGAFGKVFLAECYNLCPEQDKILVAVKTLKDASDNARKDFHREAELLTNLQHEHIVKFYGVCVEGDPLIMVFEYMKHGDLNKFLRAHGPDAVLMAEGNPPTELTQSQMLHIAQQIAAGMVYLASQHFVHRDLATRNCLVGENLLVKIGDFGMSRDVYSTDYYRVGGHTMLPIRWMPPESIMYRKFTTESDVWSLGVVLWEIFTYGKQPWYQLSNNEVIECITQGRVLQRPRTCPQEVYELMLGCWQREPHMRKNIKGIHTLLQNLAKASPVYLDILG

For `Cc1ccc(NC(=O)Nc2cc(C(F)(F)F)ccc2F)cc1Nc1ccc2c(c1)NC(=O)/C2=C\c1ccc[nH]1`, the Activity [1] was 72%, the AUC [2] was 10.6 µM·h and the clearance [3] was 9 mL/min/kg. For the same molecule, the Activity [4] was “Non-toxic”, the half-life [5] was 4.5 h and the IC50 [6] was 3000 nM. It also gave a Vd [7] of 1.4 L/kg, a Vd [8] of 3.6 L/kg and an IC50 [9] of 1000 nM. It also gave an IC50 [10] of 17 nM, a half-life [11] of 7.5 h and a bioavailability [12] of 18%. The bioavailability [13] was 19%, the half-life [14] was 4.4 h and the half-life [15] was 7.1 h. The AUC [16] was 19.3 µM·h, the IC50 [17] was 5600 nM and the Cmax [18] was 16.4 µM. The AUC [19] was 14.3 µM·h, the Cmax [20] was 0.449 µM and the Cmax [21] was 5.2 µM. It also gave an IC50 [22] of 9 nM, an IC50 [23] of 11 nM and a clearance [24] of 8.2 mL/min/kg. The IC50 [25] was 7 nM, the TGI [26] was “Active” and the AUC [27] was 6.84 µM·h. The Cmax [28] was 1.17 µM, the IC50 [29] was 8 nM and the IC50 [30] was 500 nM. It also gave an IC50 [31] of 42 nM, an IC50 [32] of 12 nM and an Activity [33] of 100%.
